Measurements reported in ChEMBL document CHEMBL1909522, “Inhibitory effect on NO production of phenolic compounds from Myristica fragrans” (Bioorg Med Chem Lett, 2011).
Active and inactive are the calls of the source. The calls are words filed in the database; no cut-off is given here.

What was measured:
RAW264.7 [1] = test: Antiinflammatory activity in mouse RAW264.7 cells assessed as inhibition of LPS-induced NO production after 24 hrs by Griess reagent method; assay type: functional, cell-based; conditions: RAW264.7, 24 h
How it was run: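 RAW264.7 cells (1 × 10^5 per well) stimulated with 1 µg/mL LPS for 24 h with or without test compounds (0.5–25 µM). Nitrite in culture supernatant measured by Griess reaction as NO marker. IC50 relative to vehicle control; average of three repeated experiments.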

RAW264.7 [2] = test: Cytotoxicity against mouse RAW264.7 cells assessed as cell viability at 50 uM after 24 hrs by MTT assay; assay type: cell-based; conditions: raw264.7, 24 h
How it was run: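 Cells remaining after the Griess step, with or without LPS (1 µg/mL) and compound at 50 µM for 24 h, assessed by MTT colorimetric assay for viability.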

RAW264.7 [3] = test: Antiinflammatory activity in mouse RAW264.7 cells assessed as inhibition of LPS-stimulated iNOS expression after 18 hrs by immunoblot analysis; assay type: functional, cell-based
How it was run: (§1)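 RAW264.7 cells pretreated 30 min with compound (0, 1, 3, 10 µM), then stimulated with LPS 1 µg/mL for 18 h. Lysates in Tris-HCl pH 7.5/NP-40 buffer with protease/phosphatase inhibitors; 50 µg protein per lane on SDS-PAGE, PVDF transfer, antibody probing, ECL detection. Densitometry normalized to α-tubulin; mean ± S.D.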

RAW264.7 [4] = test: Antiinflammatory activity in mouse RAW264.7 cells assessed as inhibition of LPS-stimulated alpha-tubulin expression at 0.1 to 10 uM after 18 hrs by immunoblot analysis; assay type: functional, cell-based
RAW264.7 [5] = test: Antiinflammatory activity in mouse RAW264.7 cells assessed as inhibition of LPS-stimulated COX2 expression after 18 hrs by immunoblot analysis; assay type: functional, cell-based; how it was run: as §1

| IC50 (RAW264.7 [1]) [µM] | Compound | Activity (RAW264.7 [2]) | inhibition (RAW264.7 [3]) | inhibition (RAW264.7 [4]) | inhibition (RAW264.7 [5]) |
| --- | --- | --- | --- | --- | --- |
| > 50 | COc1cc(CC[C@H](O)c2ccc(O)cc2O)ccc1O | Non-toxic |  |  |  |
| 25 | C/C=C/c1ccc(O[C@H](C)[C@@H](O)c2ccc(O)c(OC)c2)c(OC)c1 | Non-toxic |  |  |  |
| 2.3 | O=C(CCCCCCCCc1ccc(O)c(O)c1)c1c(O)cccc1O [MALABARICONE C] | Non-toxic | Dose-dependent effect | inactive | Dose-dependent effect |
| > 50 | Oc1ccc([C@@H](O)CCc2ccc3c(c2)OCO3)c(O)c1 | Non-toxic |  |  |  |

The remaining lines, values behind:

| Compound | IC50 (RAW264.7 [1]) [µM] | Activity (RAW264.7 [2]) | inhibition (RAW264.7 [3]) | inhibition (RAW264.7 [4]) | inhibition (RAW264.7 [5]) |
| --- | --- | --- | --- | --- | --- |
| CC1=C(O)C(=O)C=C2C1=CC=C1[C@@]2(C)CC[C@@]2(C)[C@@H]3C[C@](C)(C(=O)O)CC[C@]3(C)CC[C@]12C [CELASTROL] | 1 |  |  |  |  |
| COc1cc(C[C@@H](C)[C@H](C)c2cc(O)c(O)c(OC)c2)ccc1O | 32.5 | Non-toxic |  |  |  |
| C=CCc1cc(OC)c(O[C@H](C)[C@@H](O)c2ccc(OC)c(OC)c2)c(OC)c1 | > 50 | Non-toxic |  |  |  |
| C=CCc1cc(OC)c(O[C@H](C)[C@@H](OC(C)=O)c2ccc(OC)c(OC)c2)c(OC)c1 | 24.5 |  |  |  |  |
